Rce1 inhib = inhibitors of yeast Ras-converting enzyme; Q03530; yeast membranes, quenched prenylated peptide cleavage fluorescence; calls only; 290,000 compounds, 0.27% hits;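 active = fall in fluorescence gain of 50% or more versus controls, with final raw signal at or below 3038400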;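 also: plate controls were neutral control wells for no effect and wells lacking membranes for full effect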
Target sequence (Q03530 whole entry, looked up): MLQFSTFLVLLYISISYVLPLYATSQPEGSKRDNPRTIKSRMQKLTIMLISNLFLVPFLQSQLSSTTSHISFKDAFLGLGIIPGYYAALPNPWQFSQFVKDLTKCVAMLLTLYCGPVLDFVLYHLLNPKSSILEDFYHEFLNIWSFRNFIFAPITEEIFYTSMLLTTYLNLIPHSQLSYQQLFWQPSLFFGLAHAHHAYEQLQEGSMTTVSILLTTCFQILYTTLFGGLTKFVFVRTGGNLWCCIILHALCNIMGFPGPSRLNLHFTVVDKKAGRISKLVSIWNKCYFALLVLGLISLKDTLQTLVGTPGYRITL
TAAR1 agonist = human TAAR1 agonism | Q96RJ0 | 360,000 compounds, 0.99% hits | activation, % at 3 µM | CHO RD-HGA16 TAAR1, Fluo-8 calcium fluorescence; vehicle wells 0%, saturating PEA agonist 100%;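 active = activation above the mean activation of all test compounds in the run plus 3 SD, cut at about 38% in these data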
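System: CHO RD-HGA16 cells carrying human TAAR1 plus Gα16; Incubation: 17-24 h seeding, 75 min 37 °C dye, 30 min RT; Measured by: Fluo-8 fluorescence, 5 s baseline then 140 s kinetic read; Control set: DMSO and PEA EC100; Replication: single well for each compound.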
Platelet DG rel = platelet dense granule release activity. human platelet-rich plasma, SFLLRN dense granule ATP release, luminescence. inhibition, %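 (compounds screened at 7.5 µM in platelet-rich plasma)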. 300,000 compounds, 0.22% hits. AID 1663;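 active = mean replicate score, as percent of positive control, at or above 50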
TAAR1 antag = human TAAR1 antagonism; CHO RD-HGA16 TAAR1, Fluo-8 calcium fluorescence, antagonist; 360,000 compounds, 1.5% hits; inhibition, % at 3 µM; AID 624466;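 active = inhibition above a per-plate cutoff, the mean inhibition of test compounds on that plate plus 3 SD, cut at about 49% in these data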;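 also: 0% = DMSO plus EC80 beta-PEA response and 100% = DMSO alone without agonist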
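Assay system: CHO-derived RD-HGA16 cells stably expressing human TAAR1 plus Gα16. Timing: 140 s kinetic read after compound, 140 s after agonist. Technique: kinetic Fluo-8 calcium fluorescence measurement. Measure: % inhibition of agonist calcium response.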
VLA-4 inh = inhibition in a human VLA-4 binding assay. P13612. VLA-4 expressing cells, ligand binding flow cytometry. inhibition, % (about 7 µM as worked out from the volumes in the protocol). 330,000 compounds, 0.2% hits; in the data active = inhibition above about 50%
Starred values were filed as active, the others as inactive; i = inactive; / = no result given; + = active, no number; ! = not confirmed by another sample. Shown are actives, neighbours in structure and some others; about 2.6% of the full set was active somewhere.

SMILES	Rce1 inhib	TAAR1 agonist	Platelet DG rel	TAAR1 antag	VLA-4 inh
CCN1CCN(c2nc3c(c(=O)[nH]c(=O)n3C)n2CCSc2nc3ccccc3s2)CC1	i	1	0	-20	16
O=C(NCC(c1ccco1)N1CCN(c2ccccc2F)CC1)c1ccc2c(c1)OCO2 (centres undefined)	i	-1	3	4	7
CCN=C1SC(C(=O)Nc2cccc(C)c2)CC(=O)N1CC (centres undefined)	i	18	2	63*	-21
CC1(C)CC(=O)C=C(c2ccc(COC(=O)C3CC3)cc2)C1=O	/	1	/	9	/
Cc1ccc(CNC(=O)c2ccc(Cn3nc(C)c(Cl)c3C)o2)cc1	i	0	-4	1	-10
COc1ccc(C2c3c(ncn(CCN4CCOCC4)c3=N)Oc3ccc4ccccc4c32)cc1 (centres undefined)	+	16	1	17	21
CC(=O)c1cccc(NC(=O)Nc2ccc3c(c2)N(C)C(=O)CS3)c1	/	27	-13	66*	-11
Cc1ccc(-c2nn3c(C)nnc3c3ccccc23)cc1S(=O)(=O)N(C)CCO	i	6	8	-11	19
COc1ccc(-c2c(-c3cc(OC)cc(OC)c3)n(C)c3ccc(-c4ccc5[nH]ccc5c4)cc23)cc1	/	9	/	-10	14
CCOc1ccc(NC(=O)CN(C)C(=O)c2cc(-c3ccc(OC)cc3)nc3ccccc23)cc1OCC	i	11	18	56*	-3
CC(C)(C)S(=O)N1Cc2cc(C(=O)O)nc(-c3cccc(-c4cc5ccccc5o4)c3)c2[C@H]1CCO (some centres undefined)	/	1	/	-8	/
CC(=O)Nc1ccc(NC(=O)C(C)OC(=O)c2ccc3ccccc3n2)cc1 (centres undefined)	/	-2	/	-21	23
C=CCN(CC=C)CCOc1ccc2ccccc2c1	i	39*	7	-5	39
CCN(CC)CCCNC(=O)CCc1c(C)n(CC)c2cc(-c3ccccc3OC)nn2c1=O	+	2	2	-14	0
O=C(O)CCc1nc2cc(C(F)(F)F)ccc2n(Cc2ccccc2)c1=O	+	4	4	-15	-1
Cc1ccc(-c2nc(SC(C)C(=O)N3CCOCC3)n[nH]2)cc1 (centres undefined)	i	0	61*	-17	-12
O=C(NNC(=O)c1cc2cc(Br)ccc2oc1=O)c1ccc(O)cc1	i	38*	2	-17	6
COc1ccccc1C(=O)Nc1c[nH]c(=O)[nH]c1=O	i	5	96*	-4	-1
CCCN1CCN(CCCNC(=O)CN2C(=O)c3cccnc3Oc3ccc(Cl)cc32)CC1	i	0	-4	-10	4
CCC1(c2ccc(OC)cc2)NC(=O)N(CC(=O)N2CCc3ccccc32)C1=O (centres undefined)	/	64*	/	33	/
CCn1nc(C)c(CN2CCCC(CNS(=O)(=O)c3ccc(OC)cc3)C2)c1C (centres undefined)	i	0	9	-27	7
COc1cc(NC(=O)c2cc3ccccc3cc2O)c(OC)cc1Cl	i	5	-1	49*	9
O=C(Nc1ccc(NC(=O)c2cc3ccccc3o2)cc1)c1ccc2c(c1)OCCO2	i	4	1	-13	0
CN1CCS/C1=C\C=C1/SC(=S)N(CC(=O)O)C1=O	/	45*	0	12	/
CC(=O)c1c(C)n(-c2cccc(Cl)c2)c2ccc(O)cc12	i	4	-20	51*	5
SMILES	Rce1 inhib	TAAR1 agonist	Platelet DG rel	TAAR1 antag	VLA-4 inh
CC(=O)c1ccccc1OCCOc1ccccc1C(C)=O	i	3	-2	0	1
O=C(Nc1ccccc1)Nc1ccc2ocnc2c1	i	20	22	13	-4
CCN(Cc1ccccc1)c1ccccc1	/	-2	/	-6	/
Nc1nc(-c2ccccc2)c(-c2ccccc2)n1N	i	4	0	-1	-212
O=C(CNC(=O)c1ccco1)N=Nc1c(O)[nH]c2ccc(Br)cc12	i	38*	-1	-26	4
Cc1oc(-c2ccccc2F)nc1CS(=O)(=O)CC(=O)N1CCc2ccccc21	/	1	/	-25	9
COc1ccc(/C=C/C(=O)c2ccc(NC(=O)c3cccs3)cc2)cc1OC	i	43*	-6	53*	1
O=C(COC(=O)/C=C/c1cccc(Cl)c1)NCCC1=CCCCC1	i	39*	-18	32	1
O=C(N/N=C\c1cn(-c2ccccc2)nc1-c1ccccc1)c1ccc(Br)o1	i	11	-2	54*	-3
COc1ccccc1OCCNC(=O)CN(c1cccc(C)c1)S(=O)(=O)c1ccccc1	i	5	-5	49*	-20
O=C(CSc1n[nH]c(-c2ccc(S(=O)(=O)N3CCCCC3)cc2)n1)Nc1nccs1	+	16	-2	25	7
NC(N)=NC(=O)c1nc(Cl)c(N)nc1N	+!	1	0	-9	-7
CCOC(=O)CCCCCC(=O)Nc1ccc2c(c1)C(=O)N([C@@H](C)CO)C[C@@H](C)[C@H](CN(C)S(=O)(=O)c1cccs1)OCCCC[C@H](C)O2	/	-1	/	7	/
O=C(N[C@@H](Cc1ccccc1)C(=O)OCc1ccccc1)c1nc[nH]c1C(=O)N1CCN(c2ccccc2)CC1	i	12	10	52*	-19
Cc1nc2c(OCc3ccc(F)c(F)c3)cccn2c1N(C)C(=O)CCC1CCCC1	/	2	/	34	/
CCc1ccc(O)c(CNCCNCc2cc(CC)ccc2O)c1	i	42*	-3	24	27
OC(CNc1nc(-c2cccnc2)nc2ccccc12)c1ccccc1 (centres undefined)	i	13	1	49*	-13
O=C(CCCN1C(=O)CCC1=O)Nc1ccc(Br)cc1F	i	14	-10	9	7
O=C(/C=C/c1ccccc1)NC(=S)NNC(=O)Cc1cccs1	i	53*	10	2	5
O=C(O)c1ccc(-c2noc(-c3ccccc3F)n2)cc1	i	7	69*	21	/
O=C(C1CCCN(c2ncnc3c2nc2n3CCCCC2)C1)N1CCN(c2cccc(Cl)c2)CC1 (centres undefined)	i	40*	-6	88*	16
COc1ccc([C@H]2CC(=O)C=C(c3cccc(C(C)C)c3)C2)cc1OC	/	5	/	66*	27
COc1ccc(N2CCN(c3nc4c(c(=O)n(C)c(=O)n4C)n3Cc3ccccc3)CC2)cc1	i	5	50*	-6	-18
COc1ccccc1CCn1cnc(-c2ccc(OC)c(OC)c2)c1C(C)C	/	42*	/	26	/
CCOC(=O)c1c(C)[nH]c(C(=O)COC(=O)c2oc3ccccc3c2C)c1C	i	2	1	-8	9
Cc1ccc(C(=O)/C=C/C(=O)c2ccc(C)cc2)cc1	i	2	27	2	69*
Cc1oc(-c2ccccc2Cl)nc1CS(=O)CC(=O)NCCc1ccccc1 (centres undefined)	i	38*	1	-14	1
COC(=O)c1ccc([N+](=O)[O-])c(CS(=O)(=O)c2ccc(Cl)cc2)c1	i	-3	1	-7	-8
COc1ccc2[nH]c(=O)c(-c3nnn(-c4ccc(Cl)nc4)n3)cc2c1	i	/	-2	/	35
